According to publication PMC6626068 (Journal of Advanced Research, 2019):
Like-named read-outs stand apart in the source and are kept apart here.

Tests used:
Type in all cases: cell-based
HeLa = assay: MTT cytotoxicity assay, HeLa cells; conditions: 72 h; for IC50: read-out: IC50 (μM) HeLa
In short: (§1)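 Cells were grown in DMEM with 10% FBS and 1% penicillin/streptomycin at 37 °C under 5% CO₂, then seeded at 1 × 10⁴ cells/well. After 24 h they received the test compound at 0, 2.5, 5, 10, 20 and 40 μM for 72 h, with doxorubicin as positive control. MTT (5 mg/mL stock) was added for 4 h, formazan dissolved in DMSO for 10 min, A570 read, and IC50 calculated.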

HepG2 = assay: MTT cytotoxicity assay, HepG2 cells; conditions: read-out: IC50 (μM) HepG2
In short: as §1

MCF-7 = assay: MTT cytotoxicity assay, MCF-7 cells; conditions: for IC50: read-out: IC50 (μM) MCF-7
In short: as §1

HCT-116 = assay: MTT cytotoxicity assay, HCT-116 cells; conditions: read-out: IC50 (μM) HCT-116
In short: as §1

MDA-MB-231 = assay: MTT cytotoxicity assay, MDA-MB-231 cells; conditions: read-out: IC50 (μM) MDA-MB-231
In short: as §1

HUVEC = assay: MTT cytotoxicity assay, normal cell line HUVEC; conditions: 72 h, read-out: IC50 (μM) HUVEC
GFP-LC3-HeLa cells = assay: Autophagy detection using GFP-LC3 expression in HeLa cells; conditions: 25 μM, 24 h, observation control
In short: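 HeLa cells stably expressing GFP-LC3, grown in 24-well plates, were exposed to the test compound for 24 h, either at 10 μM for screening or at 2.5, 5, 10 and 20 μM. Chloroquine phosphate at 25 μM served as the observation control. GFP-LC3 puncta were imaged by fluorescence microscopy, and dots per cell were counted.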

HeLa cells = assay: Annexin V/PI double staining flow cytometry, HeLa; conditions: 1 μM, 48 h (positive control)
MCF-7 cells = assay: Annexin V/PI double staining flow cytometry, MCF-7; conditions: MCF-7, 1 μM, 48 h (positive control)

Row | Compound | IC50 (HeLa; Homo sapiens) [µM] | IC50 (HepG2; Homo sapiens, HepG2, 72 h) [µM] | IC50 (MCF-7; Homo sapiens, MCF7, 72 h) [µM] | IC50 (HCT-116; Homo sapiens, HCT-116, 72 h) [µM] | IC50 (MDA-MB-231; Homo sapiens, MDA-MB-231, 72 h) [µM] | IC50 (HUVEC; Homo sapiens, HUVEC) [µM] | also measured
1 | COc1cccc2c1C(=O)c1c(O)c3c(c(O)c1C2=O)C[C@@](O)(C(=O)CO)C[C@@H]3O[C@H]1C[C@H](N)[C@H](O)[C@H](C)O1 [Doxorubicin, reference compound] | 0.03 ± 0.001 | 0.02 ± 0.002 | 0.02 ± 0.003 | 0.03 ± 0.003 | 0.03 ± 0.002 | 0.04 ± 0.005 | –
2 | COc1cc(-c2coc3c(CC=C(C)C)c(OC)c(OC)c(O)c3c2=O)c(OC)cc1O [Compound 5, 8-(γ, γ-dimethylallyl)-5,4′-dihydroxy-6,7,2′,5′-tetramethoxyisoflavone] | 35.7 ± 3.91 | 31.6 ± 2.06 | 35.1 ± 1.44 | 25.9 ± 0.85 | 27.6 ± 4.54 | > 50 | –
3 | 3,9-dihydroxypterocarp-6a-en [Compound 17] | – | – | – | – | – | – | IC50 (HeLa; MTT, means ± SEM (n = 3)): 36.1 ± 7.34 µM; IC50 (HepG2; MTT, 72 h, means ± SEM (n = 3)): 34.2 ± 1.87 µM; IC50 (MCF-7; MTT, 72 h, means ± SEM (n = 3)): 30.3 ± 1.32 µM; IC50 (HCT-116; MTT, 72 h, means ± SEM (n = 3)): 39.7 ± 2.06 µM; IC50 (MDA-MB-231; MTT, 72 h, means ± SEM (n = 3)): 36.8 ± 5.61 µM; IC50 (HUVEC; normal cell line, MTT, compounds at 50 μM, means ± SEM (n = 3)): > 50 µM
4 | COc1cc(OC)c(-c2coc3c(CC=C(C)C)c(OC)c(OC)cc3c2=O)cc1OC [Compound 4, 8-(γ, γ-dimethylallyl)-6,7,2′,4′,5′-pentamethoxyisoflavone] | 7.86 ± 1.21 | 8.74 ± 0.83 | 18.5 ± 0.51 | 8.61 ± 0.72 | 15.8 ± 2.15 | > 50 | growth inhibition of HeLa cells (primary screening) (HeLa; 50 μM, MTT): most active; growth inhibition of MCF-7 cells (primary screening) (MCF-7; 50 μM, 72 h, MTT): most active
5 | CCN(CC)CCCC(C)Nc1ccnc2cc(Cl)ccc12 (centres unmarked) [chloroquine phosphate] | – | – | – | – | – | – | GFP-LC3 dots (autophagosomes) (GFP-LC3-HeLa cells): obvious increase in the GFP-LC3 dots
6 | COc1cc2c(c(OC)c1OC)-c1ccc(OC)c(=O)cc1[C@@H](NC(C)=O)CC2 [Colchicine, colchicine] | – | – | – | – | – | – | apoptosis rate (early + late apoptotic cells) (HeLa cells): 45.62%; apoptosis rate (early + late apoptotic cells) (MCF-7 cells): 38.01%
